The source of these data is paper PMC11070865 (Heliyon, 2024).

Structures are written as SMILES. ≈ marks a conversion by molar mass, not a printed value. Like-named read-outs stand apart in the source and are kept apart here.

In general, IC50 refers to the concentration needed to halve the response being measured.

One data set deals with KATO-III cell line. In words: Cell viability by MTT assay, KATO-III. The class given is cell-based. The note with it: for IC50: Homo sapiens, KATO III, read-out: IC50 on KATO-III.
Data set [1] concerns WI-38 normal lung fibroblast cell line. In words: Cell viability by MTT assay, WI-38. The class given is cell-based. The conditions noted are these: Homo sapiens, read-out: IC50 on WI-38. For orientation: Tetrazolium dyes change colour on reduction, which living cells bring about.
Data set [2] concerns KATO-III cells. In words: Programmed cell death, annexin V/PI flow cytometry. The note with it: for Q2 late apoptotic cells (annexin V+ PI+): 72 h. The class given is cell-based. On the technique in general: Flow cytometry measures light scatter and fluorescence of single cells or particles in a stream.
Data set [3] relates to KATO-III cells. In words: Cell cycle arrest analysis, PI flow cytometry. The class given is cell-based. The conditions noted are these: MF 7.5, 15 and 30 μg/mL, from 24 h exposure onwards, P < 0.01. The gist of the method: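 KATO-III cells at 5 × 10⁵ per well in 6-well plates were exposed to test compound (0, 7.5, 15 and 30 μg/mL final) or 1 % (v/v) DMSO for 24, 48 and 72 h (37 °C, 5 % CO₂). Cells were trypsinized and washed in cold PBS, then fixed in 70 % ethanol on ice for 30 min. They were treated with RNase A (100 μg/mL, 30 min, 37 °C) and stained with PI (50 μg/mL). Flow cytometry recorded 10,000 events per sample, in triplicate.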

Data set [4] concerns KATO-III cells. In words: Cell imaging. The class given is cell-based. The gist of the method: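 KATO-III cells at 5 × 10⁵ per well in 6-well plates were left for 16 h, then given test compound (7.5, 15 or 30 μg/mL), doxorubicin (1.14 μg/mL) or 1 % (v/v) DMSO for 24, 48 and 72 h. Culture was at 37 °C, 5 % CO₂, humidified. Morphology was viewed by light microscopy with camera imaging at 100× and 200×.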

For another data set, the system named is COX2. In words: RT-qPCR transcript expression, COX2. The class given is cell-based. The conditions noted are these: KATO-III, MF 30 μg/mL or doxorubicin 1.14 μg/mL. In general terms: Quantitative PCR measures a nucleic acid by following its amplification.
The subject of the next data set is NFkB. Description: RT-qPCR transcript expression, NFkB. The note with it: KATO-III, MF 30 μg/mL or doxorubicin 1.14 μg/mL. The class given is cell-based.
The next data set deals with CASP3. Description: RT-qPCR transcript expression, CASP3. The class given is cell-based. The note with it: KATO-III, MF 30 μg/mL or doxorubicin 1.14 μg/mL.
The next data set has as its system CASP7. In words: RT-qPCR transcript expression, CASP7. The note with it: KATO-III, MF 30 μg/mL or doxorubicin 1.14 μg/mL. The class given is cell-based.
The subject of a further data set is CTSB. In words: RT-qPCR transcript expression, CTSB. The note with it: KATO-III, MF 30 μg/mL. The class given is cell-based.
In the next data set the test system is BCL-2. In words: RT-qPCR transcript expression, BCL-2. The note with it: KATO-III, 48 h (doxorubicin: from 48 h onwards); MF 30 μg/mL or doxorubicin 1.14 μg/mL. The class given is cell-based.
Data set [5] concerns LU-1 lung cancer cell line. The conditions noted are these: MF from Lisotrigona furua propolis; cited from earlier work.
Data set [6] deals with MCF-7 breast cancer cell line. The conditions noted are these: MF from Lisotrigona furua propolis; cited from earlier work.
Data set [7] relates to Caco-2, KB, SK-MEL-28 and HN30 cancer cells. The conditions noted are these: SK-MEL-28, HN30; cited from earlier work.
Data set [8] has as its system NCI-N87 gastric cancer cells. The note with it: at 200 μg/mL; cited from earlier work.
Data set [9] has as its system human gastric adenocarcinoma cell line (AGS cells). The note with it: read-out: IC50 against AGS cells; cited from earlier work.

For the compound `C/C(=C\CC[C@@H](C)[C@H]1CC[C@@]2(C)[C@@H]3CC[C@H]4C(C)(C)[C@@H](O)CC[C@@]45C[C@@]35CC[C@]12C)C(=O)O` [Compound 2, mangiferolic acid], the half-inhibitory concentration (IC50) in the data set with KATO-III cell line (24 h) is 16 µg/mL (≈ 35.1 µM); in the data set on KATO-III cell line (48 h), 12 µg/mL (≈ 26.2 µM); in the data set on KATO-III cell line (72 h) it was 4.78 µg/mL (≈ 10.5 µM); in data set [1] (WI-38, 24 h), 22 µg/mL (≈ 48.3 µM); in data set [1] (WI-38, 48 h), 13.7 µg/mL (≈ 29.9 µM); in data set [1] (WI-38, 72 h), 11.6 µg/mL (≈ 25.4 µM). In addition, in the data set on KATO-III cells [2] (MF 15 μg/mL, listed as MF), the “Q2 late apoptotic cells (annexin V+ PI+)” value is on record as “slightly increased level of apoptotic cells”. The cell cycle arrest entry in the data set on KATO-III cells [3] was “induced detectable levels of cell cycle arrest at the sub-G1 phase and S phase population”. Further, the “morphology of KATO-III cells” value in the data set on KATO-III cells [4] (15 μg/mL, 24 and 48 h) is given as “No significant change in the morphology”; in the data set with KATO-III cells [4] (30 μg/mL, 48 h, 100× magnification), “lower density of cells”. Also, the “COX2 transcript expression level vs control” value in the data set on COX2 (24 h) is on record as “upregulated”; in the data set with COX2 (48 h), “significant upregulation”; with COX2 (72 h), “increased in gene expression compared to control cells”. Also, the “NFkB transcript expression level vs control” value is “upregulated with significant increased” in the data set with NFkB (24 h), “significant upregulation” in the data set with NFkB (48 h) and “increased in gene expression compared to control cells” in the data set with NFkB (72 h). In addition, the “CASP3 transcript expression level vs control” value with CASP3 (48 h) is “significant upregulation”; in the data set on CASP3 (72 h) it was “increased in gene expression compared to control cells”. Also, the “CASP7 transcript expression level vs control” value was “significant upregulation” with CASP7 (48 h) and “increased in gene expression compared to control cells” in the data set with CASP7 (72 h). For the same compound, the “CTSB transcript expression level vs control” value with CTSB (48 h) is given as “significant upregulation”; in the data set on CTSB (72 h) it was “only a slight increase compared to control cells”. The “BCL-2 transcript expression level vs control” value with BCL-2 is reported as “remained the same as in control cells”. Further, the “IC50 against LU-1” value in data set [5] is 13.33 µg/mL (≈ 29.2 µM). The “IC50 against MCF-7” value in data set [6] was 62.85 µg/mL (≈ 138 µM).

In the case of `COc1cccc2c1C(=O)c1c(O)c3c(c(O)c1C2=O)C[C@@](O)(C(=O)CO)C[C@@H]3O[C@H]1C[C@H](N)[C@H](O)[C@H](C)O1` [Doxorubicin, doxorubicin, reference compound], the half-maximal inhibitory concentration (IC50) in the data set on KATO-III cell line (24 h) is 1.55 µg/mL (≈ 2.85 µM); with KATO-III cell line (48 h), 1.43 µg/mL (≈ 2.63 µM); with KATO-III cell line (72 h) it was 0.56 µg/mL (≈ 1.03 µM); in data set [1] (WI-38, 24 h), 0.78 µg/mL (≈ 1.44 µM); in data set [1] (WI-38, 48 h), 0.09 µg/mL (≈ 0.166 µM); in data set [1] (WI-38, 72 h), 0.02 µg/mL (≈ 0.0368 µM). Also, the “fold higher cytotoxicity than compounds 1 and 2” value with KATO-III cell line (both cancer and normal cell lines) is listed as > 5 fold. Moreover, in the data set on KATO-III cells [2] (doxorubicin 1.14 μg/mL, 48 h), the “Q1 early apoptotic cells (annexin V+ PI−)” value is “significantly enhanced level of early apoptosis”. For the same compound, the “Q2 late apoptotic cells (annexin V+ PI+)” value in the data set with KATO-III cells [2] (doxorubicin 1.14 μg/mL) is “significantly higher compared to the control (P < 0.01)”. Moreover, the “morphology of KATO-III cells” value with KATO-III cells [4] (1.14 μg/mL, 72 h) was “clear loss of cell density”; in the data set on KATO-III cells [4] (1.14 μg/mL, after 48 h) it was “cell shrinkage and blebbing”. Moreover, the “COX2 transcript expression level vs control” value in the data set on COX2 (24 h) is “no significant difference”. Moreover, in the data set with NFkB (24 h), the “NFkB transcript expression level vs control” value is given as “no significant difference”. For the same compound, the “CASP3 transcript expression level vs control” value in the data set with CASP3 (48 h) and in the data set on CASP3 (72 h) was “significantly up-regulated” throughout. Also, the “CASP7 transcript expression level vs control” value is given as “slightly increase” in the data set with CASP7 (24 h), “significantly up-regulated” with CASP7 (48 h) and “significantly up-regulated” in the data set with CASP7 (72 h). Moreover, in the data set with BCL-2, the “BCL-2 transcript expression level vs control” value was “slightly decreased (but not significant)”.

Take `COc1c(O)cc2oc3cc(O)c(CC=C(C)C)c(O)c3c(=O)c2c1CC=C(C)C` [alpha-mangostin]: the “migration of cancer cells” value in data set [7] is reported as “inhibited the migration”.

Turning to `CC(C)=CCc1c(O)cc2oc3cc(O)c(O)c(CC=C(C)C)c3c(=O)c2c1O` [gamma-mangostin], the “migration of cancer cells” value in data set [7] is “inhibited the migration”.

As to `O=C1C[C@@H](c2ccccc2)Oc2cc(O)cc(O)c21` [pinocembrin], in [8], the cytotoxic activity is listed as 72.5%.

For the compound `O=c1c(O)c(-c2ccc(O)c(O)c2)oc2cc(O)cc(O)c12` [quercetin], in data set [9], the IC50 is 160 µM.
